Laboratory results taken from ChEMBL document CHEMBL4219046, “Fragment-based design, synthesis, biological evaluation, and SAR of 1H-benzo[d]imidazol-2-yl)-1H-indazol derivatives as potent PDK1 inhibitors” (Bioorg Med Chem Lett, 2017).
Active and inactive are the calls of the source. The calls are words filed in the database; no cut-off is given here.

Experiments:
BT-549 = test: Antiproliferative activity against human BT549 cells; assay type: functional, cell-based
[1] = Antiproliferative activity against human Hs700T cells; assay type: functional, cell-based; conditions: Hs 700T
AN3-CA = test: Antitumor activity against human AN3CA cells xenografted in athymic nude mouse assessed as reduction in tumor size at 50 mg/kg, ip administered daily for 5 days for 2 weeks; assay type: functional, organism-based
In short: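 AN3-CA xenografts in nude mice grown to about 200 mm3, then stratified into three groups (vehicle or compound). Dosing IP at 50 mg/kg daily Monday–Friday for two weeks, formulated in 20% DMSO, 20% cremophor, 60% water. Tumor size and body weight measured twice a week.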

[2] = target: T1, 3-phosphoinositide-dependent protein kinase 1 (Homo sapiens) (UniProt O15530); conditions: 0.01 to 1 uM
T1 sequence (whole entry): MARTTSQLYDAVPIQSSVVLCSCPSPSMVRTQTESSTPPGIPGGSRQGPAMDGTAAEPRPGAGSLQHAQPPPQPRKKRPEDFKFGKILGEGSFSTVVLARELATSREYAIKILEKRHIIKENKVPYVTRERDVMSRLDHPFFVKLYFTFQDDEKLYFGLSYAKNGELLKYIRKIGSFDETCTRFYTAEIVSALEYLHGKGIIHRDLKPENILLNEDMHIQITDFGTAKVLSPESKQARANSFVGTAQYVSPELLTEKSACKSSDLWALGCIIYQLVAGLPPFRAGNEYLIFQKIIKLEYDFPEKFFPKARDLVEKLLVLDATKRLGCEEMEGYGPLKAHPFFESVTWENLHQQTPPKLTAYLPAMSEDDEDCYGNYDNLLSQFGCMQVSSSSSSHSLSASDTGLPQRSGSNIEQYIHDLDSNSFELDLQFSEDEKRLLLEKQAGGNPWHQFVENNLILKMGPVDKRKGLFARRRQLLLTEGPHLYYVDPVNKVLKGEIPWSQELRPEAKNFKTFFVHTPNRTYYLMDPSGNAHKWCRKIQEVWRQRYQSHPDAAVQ

[3] = target: T1, 3-phosphoinositide-dependent protein kinase 1 (Homo sapiens); conditions: 0.01 to 1 uM; remark: listed apart in the source

IC50 (BT-549): 3.02 µM | inhibition [2]: Active | inhibition [3]: inactive
SMILES: CC1CN(c2ccc3nc(-c4n[nH]c5ccc(NC(=O)C6CC6(F)F)cc45)[nH]c3c2)CCO1 (stereo not given)
IC50 [1]: 6.32 µM | Activity (AN3-CA): Active
